Screens: PubChem, Sanford-Burnham Center for Chemical Genomics
Apaf1 activ: activators of human Apaf-1 apoptosome, primary screen, biochemical, DEVD-Rh110 fluorescence, uHTS; Apoptotic protease-activating factor 1 (Homo sapiens), O14727; Apaf-1 apoptosome caspase-3 activation; active compounds read low; activity change, negative = activation, % at 20 µM; hit rate 0.31% among 330,000;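 active means activity change at or below -40% at 20 µM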
Target sequence (O14727 whole entry, looked up): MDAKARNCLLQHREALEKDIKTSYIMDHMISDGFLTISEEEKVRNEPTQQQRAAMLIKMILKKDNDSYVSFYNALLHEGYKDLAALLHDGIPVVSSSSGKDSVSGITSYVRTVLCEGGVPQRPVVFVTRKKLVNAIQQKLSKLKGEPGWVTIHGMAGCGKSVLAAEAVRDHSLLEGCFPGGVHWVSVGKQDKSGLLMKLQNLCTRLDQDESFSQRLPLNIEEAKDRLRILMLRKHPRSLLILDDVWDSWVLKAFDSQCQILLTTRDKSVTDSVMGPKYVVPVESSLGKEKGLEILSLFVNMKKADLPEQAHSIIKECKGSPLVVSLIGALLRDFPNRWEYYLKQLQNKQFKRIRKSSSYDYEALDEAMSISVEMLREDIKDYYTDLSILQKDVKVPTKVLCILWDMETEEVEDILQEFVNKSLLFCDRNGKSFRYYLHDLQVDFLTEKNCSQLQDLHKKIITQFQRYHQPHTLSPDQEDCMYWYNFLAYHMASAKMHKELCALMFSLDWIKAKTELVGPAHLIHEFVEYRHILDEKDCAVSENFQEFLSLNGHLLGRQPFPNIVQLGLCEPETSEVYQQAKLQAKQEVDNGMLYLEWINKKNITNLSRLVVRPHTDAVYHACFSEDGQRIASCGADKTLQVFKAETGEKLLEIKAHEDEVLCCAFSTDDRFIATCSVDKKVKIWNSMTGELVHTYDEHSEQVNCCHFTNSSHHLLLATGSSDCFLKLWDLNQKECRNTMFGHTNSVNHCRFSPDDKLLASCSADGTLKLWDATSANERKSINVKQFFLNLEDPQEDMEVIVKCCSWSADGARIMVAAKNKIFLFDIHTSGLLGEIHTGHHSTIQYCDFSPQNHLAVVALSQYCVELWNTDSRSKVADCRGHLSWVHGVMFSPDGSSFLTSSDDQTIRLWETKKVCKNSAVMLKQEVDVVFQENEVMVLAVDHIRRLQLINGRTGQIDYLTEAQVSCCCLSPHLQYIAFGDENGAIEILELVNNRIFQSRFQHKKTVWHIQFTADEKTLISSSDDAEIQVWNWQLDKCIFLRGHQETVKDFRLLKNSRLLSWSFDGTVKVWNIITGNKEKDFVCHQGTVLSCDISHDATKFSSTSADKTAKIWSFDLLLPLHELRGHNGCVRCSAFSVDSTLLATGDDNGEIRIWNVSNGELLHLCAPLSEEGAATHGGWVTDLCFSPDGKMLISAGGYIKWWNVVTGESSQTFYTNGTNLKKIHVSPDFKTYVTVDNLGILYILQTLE
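Assay system – biochemical Apaf-1 apoptosome reconstitution · Medium – 20 mM HEPES buffer, pH 7.5, containing CHAPS and BSA · Incubation – 30 min preincubation, 50 min reaction, room temperature · Measured by – Caspase-3-released Rh110 fluorescence, 540 nm emission, 480 nm excitation · Read-out – Caspase-3 cleavage activity downstream of Apaf-1 activation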
Rh110 interf act: Rh110 fluorescence interference by putative Apaf-1 activators, confirmation, artefact control for Apaf-1 activator project, biochemical, 20 µM; AID 504616, 2011; quenched caspase reaction, Ex480/Em540; shares compounds with Apaf1 activ; 980 tested, under 10 active; fluorescence interference (activity change), % at 20 µM, hits read low;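 active means mean activity change at or below -40% when tested at 20 µM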
Apaf-1 act conf2: Apaf-1 activators, single-dose retest, confirmation, biochemical, fluorescence, DEVD-Rh110, 20 µM. AID 504617, 2011. reconstituted apoptosome caspase-3 activity; active compounds read low. activity change, negative = activation, % at 20 µM. shares compounds with Apaf1 activ. hit rate 5% among 980;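 active means mean activity change at or below -40%, meaning activation of 40% or more, at 20 µM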
The depositor's hits bear a star; / = no result shown. Not all results are given here.

SMILES | Apaf1 activ | Rh110 interf act | Apaf-1 act conf2
Cc1ccccc1-c1cc2c(nn1)-c1ccccc1C2=O | 97.1 | / | /
CCN1CCN(c2ccc(S(=O)(=O)N3CCCCC3)cc2NC(=O)/C=C/c2ccc(OC(F)F)cc2)CC1 | 51.9 | / | /
CCN1C(=NCCc2ccc(Br)cc2)N[C@@H](c2ccccc2)[C@H](C(=O)OC)[C@H]1C | 45.2 | / | /
CCN1C(=O)C(C(=O)Nc2ccc(OC)cc2)C2CC1(C)Oc1ccccc12 (stereo not drawn) | -542.0* | 9.0 | 11.6
CC1=NN(c2cccc(Cl)c2)C(=O)C1 | 74.8 | / | /
OCCCCNc1cccc2ccccc12 | 80.9 | / | /
CC(Cc1cccc(C(F)(F)F)c1)NCCOC(=O)c1ccccc1 (stereo not drawn) | 22.5 | / | /
CCN1CCN(S(=O)(=O)c2ccc(Cl)c(C(=O)N(C)Cc3cccc(Cl)c3Cl)c2)CC1 | 42.6 | / | /
O=C(CSc1cn[nH]n1)Nc1nc2ccccc2s1 | -284.7* | -2.4 | 11.2
S=c1nc[nH]c2nc[nH]c12 | 2.3 | / | /
O=C(NCCCO)C(=O)NCc1ccncc1 | -62.6* | -80.4* | 10.0
CC(C)N1CCN(Cc2cnc(-c3ccccc3)s2)CC1CCO (stereo not drawn) | -45.5* | 0.1 | 8.8
C#CCOCCOCCOCCNc1nc(N2CCN(C(=O)CCCCCCCCCCNC(=O)[C@H]([C@@H](C)CC)n3cc(CCCCCN)nn3)CC2)nc(N2CCN(C(=O)CCCCCCCCCCNC(=O)[C@@H]([C@H](C)CC)n3cc(CCCCCN)nn3)CC2)n1 | 78.1 | / | /
Cc1cc2ccccc2n1CCNC(=O)C1CCCCC1 | 44.2 | / | /
O=C(NCCCN1CCCCCC1)c1cc2c(=O)oc3ccccc3c2s1 | 40.5 | / | /
CN(C)CCN(C(=O)c1cccc2ccccc12)c1nc2cc3c(cc2s1)OCO3 | 51.8 | / | /
CC1CCN(C(=O)CSc2nnc(Cn3c(=O)sc4ccccc43)n2C)CC1 | 42.6 | / | /
N#Cc1ccccc1NC(=O)CN1CCN(Cc2ccccc2)CC1 | -41.6* | 19.1 | 10.9
C=CC[C@@H](Cc1ccc(F)cc1)C(=O)OC[C@@H]1CCCN1C(=O)[C@@H](CC=C)CC(=O)N[C@@H](CO)Cc1ccccc1 | 40.4 | / | /
CC(=O)Nc1ccc2nc3ccccc3nc2c1 | 49.8 | / | /
CS(=O)(=O)c1nc(-c2ccc(Br)cc2)cc(-c2ccccc2)c1C#N | 47.4 | / | /
COc1ccc(-c2cc3c(nn2)-c2ccccc2C3=O)cc1 | 77.3 | / | /
C=CCN1C(=O)C2(OCCCO2)c2ccccc21 | -42.1* | 7.8 | 14.9
Fc1ccc(CN2CCSCC2)cc1Br | -115.5* | -7.0 | 8.8
CN(Cc1ccc(F)cc1)Cc1nc(CCc2ccccc2)no1 | -142.6* | 1.4 | 10.3
SMILES | Apaf1 activ | Rh110 interf act | Apaf-1 act conf2
COC(=O)C1(C)CCc2cc(OC)ccc2C1=O (stereo not drawn) | -81.2* | 9.9 | 12.1
Cc1ccc(CN(C)C(=O)CSc2nnc3n2CCCCC3)c(C)c1 | -42.3* | -8.4 | 6.0
COc1ccc(Br)cc1CNc1ccc(O)cc1 | 94.8 | / | /
Cc1ccc2c(c1)C(=O)CC(O)(C(F)F)O2 (stereo not drawn) | -71.2* | -1.0 | 10.5
COc1cc2ccccc2cc1C(=O)Nc1sc2c(c1C(N)=O)CCN(C(C)C)C2 | 51.2 | / | /
COc1ccc(NC(=O)C(c2ccccn2)N(C(C)=O)c2ccc(C)cc2)cc1 (stereo not drawn) | -415.4* | 7.6 | 6.0
Cc1cccc(NC(=O)c2cc(NC(=O)C3CCCCC3C(=O)O)ccc2N2CCOCC2)c1 (stereo not drawn) | -126.7* | 3.3 | 11.8
CN(c1ccccc1)c1cc(Br)nc(Br)c1 | -46.6* | 11.3 | 9.6
Cc1[nH]n(-c2ccccc2)c(=O)c1C(c1ccc(C(=O)O)cc1)c1c(C)[nH]n(-c2ccccc2)c1=O | 70.6 | / | /
CCOC(=O)N1CCN(C(=O)c2cccc(S(=O)(=O)Nc3ccc(OC)cc3)c2)CC1 | 51.5 | / | /
CC(OC(=O)c1nn(C)c(=O)c2ccccc12)C(=O)NC1CCCCC1C (stereo not drawn) | -49.7* | -2.6 | 9.7
CCOC(=O)c1ccc(-n2[nH]c(-c3ccccc3)cc2=O)cc1 | 42.6 | / | /
NC(N)=Nc1cc2ccccc2c2ccccc12 | 76.8 | / | /
COc1ccc(OC)c2c1sc(=NC(=O)C(C)(C)C)n2C | -370.3* | 1.0 | 8.6
COc1ccc(/C=N/Nc2cc(N3CCCC3)nc(N3CCCC3)n2)cc1 | 93.4 | / | /
COC1=CC(=O)c2ccccc2C1=O | 78.6 | / | /
COc1cc(OC)c2c(-c3ccccc3)cc(=O)oc2c1C(CCN1CCCC1)c1ccc2c(c1)OCO2 (stereo not drawn) | 49.0 | / | /
COc1ccc(C2=C(CN(C)C)C(c3ccccc3)c3ccccc3O2)cc1 (stereo not drawn) | 12.2 | / | /
O=C(CNc1cccc2ccccc12)N/N=C/C(Br)=C/c1ccccc1 | 64.9 | / | /
CCc1ccc(OCCNc2cc(N3CCNC(C)C3)ccc2[N+](=O)[O-])cc1 (stereo not drawn) | 75.0 | / | /
O=C(/C=C/c1ccc([N+](=O)[O-])cc1)/C=C/c1ccco1 | 42.6 | / | /
Cc1cc(C)c2sc(N(CCN(C)C)C(=O)CCS(=O)(=O)c3ccccc3)nc2c1 | 52.5 | / | /
Cc1cnc(C(=O)Nc2ccc(C)c(S(=O)(=O)N(C)C)c2)cn1 | -46.7* | 7.7 | 9.4
Cc1ccc(C(=O)N/C(=C\c2ccc(-c3ccccc3[N+](=O)[O-])o2)C(=O)NCCCN(C)C)cc1 | 55.8 | / | /
Nc1ccc2nn(-c3cccc4ccccc34)nc2c1 | 96.1 | / | /
SMILES | Apaf1 activ | Rh110 interf act | Apaf-1 act conf2
COc1cccc2c3c(c(=O)[nH]c12)CCC(C)(C)O3 | -63.4* | -9.3 | 9.7
O=C(N/N=C/c1ccc(OC(=O)c2ccccc2)cc1)c1ccc(CN2CCOCC2)cc1 | -67.9* | 0.4 | 11.1
CCCN(CC1CC1)c1nc(N)c2c(N)nc(OC)cc2c1C#N | 93.2 | / | /
Cc1ccc(O)c(CNc2cccc3cccnc23)c1 | 93.4 | / | /
Cn1c2ccccc2c(=O)n2c(=O)c3ccccc3cc12 | 98.3 | / | /
C#CCOCCOCCOCCNc1nc(N2CCN(C(=O)CCCCCCCCCCNC(=O)[C@H](CCCCN)n3cc(C[C@@H](C)CC)nn3)CC2)nc(N2CCN(C(=O)CCCCCCCCCCNC(=O)[C@H](CCCN=C(N)N)n3cc(C[C@@H](C)CC)nn3)CC2)n1 | 54.9 | / | /
Cc1ccc(C)c2[nH]c(=O)c(C(c3nnnn3Cc3ccccc3)N3CCc4ccccc4C3)cc12 (stereo not drawn) | 67.3 | / | /
O=C(c1ccco1)N1CCN(C(c2ccccc2)c2nnnn2Cc2cccs2)CC1 (stereo not drawn) | -106.6* | 9.1 | 15.7
CCOC(=O)c1c2c(n(C)c1COC)C(=O)C(=O)c1ccc(Br)cc1-2 | 96.8 | / | /
CCc1ccc(S(=O)(=O)/N=C2\C=C(Nc3cccc(C(=O)O)c3)C(=O)c3ccccc32)cc1 | 90.7 | / | /
COc1ccc(C[C@H]2CN3C(=NC[C@@H]3Cc3ccccc3)N2CCNC(=O)CCC2CCCCC2)cc1 | 51.7 | / | /
